Results taken from ChEMBL document CHEMBL1156822, “Isosorbide-2-benzyl carbamate-5-salicylate, a peripheral anionic site binding subnanomolar selective butyrylcholinesterase inhibitor” (J Med Chem, 2010).
pIC50: −log10 of the molar value.

Columns and labels:
[1] = target: T1, Cholinesterase (Homo sapiens, UniProt P06276); assay: Inhibition of BuChE in human liver microsomes
[2] = target: Acetylcholinesterase (Electrophorus electricus) (UniProt O42275); assay: Inhibition of electric eel AChE type 6S at 100 uM
Outline: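 Electric eel AChE (type VI-S) in pH 8.0 phosphate buffer was preincubated for 30 min at 37 °C with test compound added from a 2 mmol MeCN stock. Ellman read-out followed, with final DTNB 0.3 mmol and acetylthiocholine 0.5 mmol.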

[3] = Selectivity for human BuChe over electric eel AChE type 6S
[4] = target: T1, Cholinesterase; assay: Inhibition of BuChE in human liver microsomes assessed as dissociation constant for Michaelis complex formation by enzyme kinetic study; settings: Microsome
[5] = Inhibition of human BuChE D70G mutant assessed as dissociation constant for Michaelis complex formation by enzyme kinetic study
Outline: (§1)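 Wild-type human BuChE (lyophilised, dissolved in pH 8.0 phosphate buffer) or recombinant mutants. Final concentrations: enzyme 0.05 U mL^-1, DTNB 0.3 mmol, butyrylthiocholine 0.5 mmol. Inhibitor at various concentrations was mixed with enzyme at time 0. Aliquots taken at successive times were read at 412 nm over 30 s, in at least two wells each. k_obs came from a first-order fit, and K_c from a nonlinear fit of k_obs against inhibitor concentration.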

[6] = species: Homo sapiens; assay: Inhibition of human BuChE Y332A mutant assessed as dissociation constant for Michaelis complex formation by enzyme kinetic study; outline: as §1
[7] = species: Homo sapiens; assay: Inhibition of human BuChE D70G/Y332A mutant assessed as dissociation constant for Michaelis complex formation by enzyme kinetic study; outline: as §1
[8] = target: Acetylcholinesterase (Homo sapiens) (UniProt P22303); assay: Inhibition of human erythrocyte AChE at 100 uM
[9] = target: T2, Liver carboxylesterase 1 (Homo sapiens, UniProt P23141); assay: Inhibition of human CES1-mediated pNPA substrate turnover
T2 sequence (P23141 whole entry): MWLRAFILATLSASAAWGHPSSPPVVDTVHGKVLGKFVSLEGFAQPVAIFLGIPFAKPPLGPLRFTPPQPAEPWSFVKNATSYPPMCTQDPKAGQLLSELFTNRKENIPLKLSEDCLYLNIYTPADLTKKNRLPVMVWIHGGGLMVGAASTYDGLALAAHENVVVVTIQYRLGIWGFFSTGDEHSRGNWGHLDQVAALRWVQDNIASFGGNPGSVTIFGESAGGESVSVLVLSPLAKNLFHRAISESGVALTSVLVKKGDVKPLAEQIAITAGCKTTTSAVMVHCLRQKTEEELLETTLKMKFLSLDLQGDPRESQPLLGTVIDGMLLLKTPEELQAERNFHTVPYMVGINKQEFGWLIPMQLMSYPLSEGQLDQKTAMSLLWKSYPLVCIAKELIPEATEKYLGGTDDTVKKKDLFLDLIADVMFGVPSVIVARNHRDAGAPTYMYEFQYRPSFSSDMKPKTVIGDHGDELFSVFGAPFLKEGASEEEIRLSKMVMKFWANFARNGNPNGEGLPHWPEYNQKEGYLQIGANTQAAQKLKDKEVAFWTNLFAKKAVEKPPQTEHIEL
Outline: (§2)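 Source: pooled human liver microsomes (CES1) or human intestinal microsomes (CES2). The microsomes were preincubated with inhibitor at 50 nM-200 μM in 50 mM Tris-HCl pH 7.4 for 30 min at 37 °C. Substrate was pNPA at 3 mM final. p-Nitrophenol release was read at 405 nm. Rates were corrected for spontaneous-hydrolysis blanks, with four independent measurements per concentration. IC50 came from nonlinear sigmoidal curve fit.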

[10] = target: T3, Cocaine esterase (Homo sapiens, UniProt O00748); assay: Inhibition of human CES2-mediated pNPA substrate turnover; outline: as §2
T3 sequence (O00748 whole entry): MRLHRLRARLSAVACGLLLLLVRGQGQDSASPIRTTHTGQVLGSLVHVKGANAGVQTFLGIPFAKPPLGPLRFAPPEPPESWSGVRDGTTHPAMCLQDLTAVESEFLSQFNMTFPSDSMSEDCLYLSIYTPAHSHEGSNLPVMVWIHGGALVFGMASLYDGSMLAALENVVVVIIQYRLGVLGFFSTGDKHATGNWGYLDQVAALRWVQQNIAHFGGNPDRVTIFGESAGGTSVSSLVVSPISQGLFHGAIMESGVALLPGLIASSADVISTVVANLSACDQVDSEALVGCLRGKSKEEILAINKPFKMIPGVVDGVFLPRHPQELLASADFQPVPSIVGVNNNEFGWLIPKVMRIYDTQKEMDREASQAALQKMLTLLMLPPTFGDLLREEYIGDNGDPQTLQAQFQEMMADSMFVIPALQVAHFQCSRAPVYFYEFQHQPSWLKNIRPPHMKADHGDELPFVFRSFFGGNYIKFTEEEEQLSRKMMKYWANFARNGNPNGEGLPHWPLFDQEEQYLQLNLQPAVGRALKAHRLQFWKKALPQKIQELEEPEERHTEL

[11] = species: Homo sapiens; assay: Selectivity for human BuChe over human CES2
[12] = test system: Plasma; assay: Metabolic stability in 33% human plasma assessed as compound hydrolysis after 1 hr by HPLC; assay type: ADME, cell-free
Outline: (§3)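 The ester (1 × 10^-4 M) was incubated in human plasma solution (33-50%), mouse plasma (33%) or mouse liver homogenate. Remaining intact ester was measured by HPLC as a function of time over 1 h.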

[13] = test system: Plasma; assay: Metabolic stability in 33% mouse plasma assessed as compound hydrolysis after 1 hr by HPLC; assay type: ADME, cell-free; outline: as §3
[14] = test system: Liver; assay: Metabolic stability in 33% mouse liver homogenate assessed as compound hydrolysis after 1 hr by HPLC; assay type: ADME, tissue-based; settings: tissue homogenate; outline: as §3

Sequence of Acetylcholinesterase (Electrophorus electricus) (O42275 24-633 limits assumed): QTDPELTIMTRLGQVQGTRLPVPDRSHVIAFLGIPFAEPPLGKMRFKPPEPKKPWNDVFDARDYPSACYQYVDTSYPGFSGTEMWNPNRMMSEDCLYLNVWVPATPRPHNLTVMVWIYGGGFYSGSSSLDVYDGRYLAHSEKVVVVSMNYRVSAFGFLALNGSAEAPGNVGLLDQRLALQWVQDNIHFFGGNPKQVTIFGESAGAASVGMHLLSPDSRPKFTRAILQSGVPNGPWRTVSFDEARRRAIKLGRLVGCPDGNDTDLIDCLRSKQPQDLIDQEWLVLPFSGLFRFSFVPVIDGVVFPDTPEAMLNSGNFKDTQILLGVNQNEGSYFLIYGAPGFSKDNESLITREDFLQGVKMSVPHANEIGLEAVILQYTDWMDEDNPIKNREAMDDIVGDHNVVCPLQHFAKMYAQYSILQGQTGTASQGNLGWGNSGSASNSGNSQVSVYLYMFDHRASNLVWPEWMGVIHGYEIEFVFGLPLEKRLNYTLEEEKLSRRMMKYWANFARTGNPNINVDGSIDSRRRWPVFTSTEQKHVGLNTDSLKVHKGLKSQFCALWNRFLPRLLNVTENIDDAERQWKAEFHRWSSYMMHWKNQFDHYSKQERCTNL
T1 sequence (P06276 whole entry): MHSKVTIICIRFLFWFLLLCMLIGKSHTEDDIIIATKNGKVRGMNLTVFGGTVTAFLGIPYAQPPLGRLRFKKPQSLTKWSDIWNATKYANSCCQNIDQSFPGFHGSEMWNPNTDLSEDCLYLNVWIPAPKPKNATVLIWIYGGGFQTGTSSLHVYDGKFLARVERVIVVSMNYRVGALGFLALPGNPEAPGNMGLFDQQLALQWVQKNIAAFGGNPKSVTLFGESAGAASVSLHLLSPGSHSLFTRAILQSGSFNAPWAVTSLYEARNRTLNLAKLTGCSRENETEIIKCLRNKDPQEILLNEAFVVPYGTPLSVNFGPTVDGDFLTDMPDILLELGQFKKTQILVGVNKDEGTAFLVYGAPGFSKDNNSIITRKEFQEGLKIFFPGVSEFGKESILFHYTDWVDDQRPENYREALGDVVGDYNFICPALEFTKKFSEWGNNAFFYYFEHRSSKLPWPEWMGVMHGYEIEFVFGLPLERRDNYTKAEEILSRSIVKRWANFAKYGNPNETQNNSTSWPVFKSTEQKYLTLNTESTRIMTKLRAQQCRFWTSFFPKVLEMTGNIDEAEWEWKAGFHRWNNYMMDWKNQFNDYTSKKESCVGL
Sequence of Acetylcholinesterase (Homo sapiens) (P22303 whole entry): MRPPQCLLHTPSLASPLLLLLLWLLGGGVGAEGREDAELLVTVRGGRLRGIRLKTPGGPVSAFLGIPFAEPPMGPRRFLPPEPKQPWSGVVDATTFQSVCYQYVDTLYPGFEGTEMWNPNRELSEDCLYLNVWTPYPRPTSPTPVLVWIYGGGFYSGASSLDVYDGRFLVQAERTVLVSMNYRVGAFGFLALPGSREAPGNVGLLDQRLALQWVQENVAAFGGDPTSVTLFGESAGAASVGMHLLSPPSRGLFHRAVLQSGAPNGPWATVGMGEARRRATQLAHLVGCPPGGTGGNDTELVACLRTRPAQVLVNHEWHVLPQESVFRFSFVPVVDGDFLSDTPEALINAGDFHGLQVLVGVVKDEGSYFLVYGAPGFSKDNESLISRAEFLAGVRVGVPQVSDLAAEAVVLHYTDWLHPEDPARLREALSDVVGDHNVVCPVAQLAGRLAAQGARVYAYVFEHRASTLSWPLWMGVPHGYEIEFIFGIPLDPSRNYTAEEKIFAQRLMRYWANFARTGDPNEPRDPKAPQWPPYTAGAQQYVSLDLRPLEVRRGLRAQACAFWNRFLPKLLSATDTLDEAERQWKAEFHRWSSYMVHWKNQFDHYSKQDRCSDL

| Compound | pIC50 [1] | inhibition [2] [%] | Ratio [3] | Activity [4] [µM] | further results |
| --- | --- | --- | --- | --- | --- |
| O=C(NCc1ccccc1)O[C@H]1CO[C@H]2[C@@H]1OC[C@H]2OC(=O)c1ccc([N+](=O)[O-])cc1 | 6.93 | 27 | > 854 | – | – |
| O=C(NCc1ccccc1)O[C@H]1CO[C@H]2[C@@H]1OC[C@H]2OC(=O)c1ccccc1[N+](=O)[O-] | 7.74 | 0 | > 5560 | – | – |
| CCCCNC(=O)O[C@H]1CO[C@H]2[C@@H]1OC[C@H]2OC(=O)c1ccccc1 | 7.14 | – | – | 2.57 | Activity [5]: 2.7 µM; Activity [6]: 1.3 µM; Activity [7]: 5.3 µM |
| O=C(NCc1ccccc1)O[C@H]1CO[C@H]2[C@@H]1OC[C@H]2OC(=O)c1ccc(-c2ccccc2)cc1 | – | – | – | 0.4 | – |
| O=C(NCc1ccccc1)O[C@H]1CO[C@H]2[C@@H]1OC[C@H]2OC(=O)c1ccccc1O | 9.82 | 47 | > 660000 | 0.01 | inhibition [8]: 52%; Activity [9]: Not Active; pIC50 [10]: 5.47; Ratio IC50 [11]: 22800; Stability [12]: Stable; Stability [13]: Stable; Stability [14]: Stable; Activity [5]: 0.067 µM; Activity [6]: 0.05 µM; Activity [7]: 0.445 µM |
| Nc1ccccc1C(=O)O[C@@H]1CO[C@H]2[C@@H]1OC[C@@H]2OC(=O)NCc1ccccc1 | 7.57 | 0 | > 3700 | – | – |
| Nc1ccc(C(=O)O[C@@H]2CO[C@H]3[C@@H]2OC[C@@H]3OC(=O)NCc2ccccc2)cc1 | 6.53 | 33 | 336 | – | – |
| O=C(O[C@@H]1CO[C@H]2[C@@H]1OC[C@@H]2OC(=O)N1CCOCC1)c1ccccc1O | 5.98 | 12 | > 95 | – | – |
| O=C(NCc1ccccc1)O[C@H]1CO[C@H]2[C@@H]1OC[C@H]2OC(=O)c1cccc(O)c1 | 7.80 | 0 | > 6250 | – | – |
| Nc1cccc(C(=O)O[C@@H]2CO[C@H]3[C@@H]2OC[C@@H]3OC(=O)NCc2ccccc2)c1 | 7.07 | 0 | > 1170 | – | – |
| CN(C)C(=O)O[C@H]1CO[C@H]2[C@@H]1OC[C@H]2OC(=O)c1ccccc1O | 8.19 | 0 | > 15600 | – | – |
| CCN(CC)C(=O)O[C@H]1CO[C@H]2[C@@H]1OC[C@H]2OC(=O)c1ccccc1O | 5.58 | 0 | > 38 | – | – |
| CCNC(=O)O[C@H]1CO[C@H]2[C@@H]1OC[C@H]2OC(=O)c1ccccc1O | 8.02 | 16 | > 10400 | 0.075 | Activity [5]: 0.32 µM; Activity [6]: 0.42 µM; Activity [7]: 2.26 µM |
| O=C(NCc1ccccc1)O[C@H]1CO[C@H]2[C@@H]1OC[C@H]2OC(=O)c1cccnc1 | – | – | – | 1.9 | – |
| O=Nc1ccccc1C(=O)O[C@@H]1CO[C@H]2[C@@H]1OC[C@@H]2OC(=O)NCc1ccccc1 | 7.41 | 0 | > 2560 | – | – |
| O=C(NCc1ccccc1)O[C@H]1CO[C@H]2[C@@H]1OC[C@H]2OC(=O)c1ccccc1 | – | – | – | – | Activity [5]: 2.4 µM; Activity [6]: 1.5 µM; Activity [7]: 6.4 µM |
| O=C(NCc1ccccc1)O[C@H]1CO[C@H]2[C@@H]1OC[C@H]2O | – | – | – | 18.7 | – |
| Cc1ccccc1C(=O)O[C@@H]1CO[C@H]2[C@@H]1OC[C@@H]2OC(=O)NCc1ccccc1 | 8.92 | 26 | > 83300 | 0.248 | – |
| O=C(NCc1ccccc1)O[C@H]1CO[C@H]2[C@@H]1OC[C@H]2OC(=O)c1ccc(O)cc1 | 6.49 | 0 | > 309 | – | – |
| O=C(NCc1ccccc1)O[C@H]1CO[C@H]2[C@@H]1OC[C@H]2OC(=O)c1cccc([N+](=O)[O-])c1 | 7.49 | 0 | > 3120 | – | – |
